Source: ChEMBL document CHEMBL3286091, “Novel N-linked aminopiperidine-based gyrase inhibitors with improved hERG and in vivo efficacy against Mycobacterium tuberculosis” (J Med Chem, 2014)
Values after ≈ are worked out from the molar mass of the structure shown. Active and inactive are the calls of the source. The rule behind the calls is not given here.

Assays:
[1] = tested on: Mycobacterium tuberculosis; assay: Antimycobacterial activity against 2-oxo-1-(2-(4-((3-oxo-3,4-dihydro-2H-pyrido[3,2-b][1,4]oxazin-6-yl)methylamino)piperidin-1-yl)ethyl)-1,2-dihydroquinoline-7-carbonitrile-resistant Mycobacterium tuberculosis harboring DNA gyraseA A74V mutant; format: functional
[2] = tested on: Mycobacterium tuberculosis; assay: Antimycobacterial activity against 5-(((3S,4R)-3-Fluoro-1-(2-(7-methoxy-2-oxo-1,5-naphthyridin-1(2H)-yl)ethyl)piperidin-4-ylamino)methyl)-2-methylnicotinonitrile-resistant Mycobacterium tuberculosis harboring DNA gyraseA D89N mutant; format: functional
[3] = tested on: Mycobacterium tuberculosis; assay: Antimycobacterial activity against moxifloxacin-resistant Mycobacterium tuberculosis harboring DNA gyraseA G88N mutant; format: functional
[4] = Ratio of MIC for 2-oxo-1-(2-(4-((3-oxo-3,4-dihydro-2H-pyrido[3,2-b][1,4]oxazin-6-yl)methylamino)piperidin-1-yl)ethyl)-1,2-dihydroquinoline-7-carbonitrile-resistant Mycobacterium tuberculosis harboring DNA gyraseA A74V mutant to MIC for wild-type Mycobacterium tuberculosis H37Rv ATCC 27294; format: functional
[5] = Ratio of MIC for 5-(((3S,4R)-3-Fluoro-1-(2-(7-methoxy-2-oxo-1,5-naphthyridin-1(2H)-yl)ethyl)piperidin-4-ylamino)methyl)-2-methylnicotinonitrile-resistant Mycobacterium tuberculosis harboring DNA gyraseA D89N mutant to MIC for wild-type Mycobacterium tuberculosis H37Rv ATCC 27294; format: functional
[6] = tested on: Mycobacterium tuberculosis; assay: Antimycobacterial activity against spontaneously resistant mutant of Mycobacterium tuberculosis H37Rv at 10 to 20 times MIC up to 6 to 8 weeks; format: functional, organism-based
Procedure, shortened: (§1)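 Single-step selection: mid-log H37Rv culture concentrated 100-fold to ~10^10 cfu/mL and plated in dilutions on 7H11 agar with varying drug concentrations. Drug-free plates were counted after 4 weeks at 37 °C and drug plates after 6−8 weeks. Frequency is the colony count on drug plates divided by viable cfu on drug-free plates.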

[7] = tested on: Mycobacterium tuberculosis; assay: Antimycobacterial activity against spontaneously resistant mutant of Mycobacterium tuberculosis H37Rv at 8 times MIC up to 6 to 8 weeks; format: functional, organism-based; procedure, shortened: as §1

With `Cc1ncc(CNC2CCN(CCn3c(=O)ccc4ccc(C#N)cc43)CC2)cc1C#N` the MIC [1] was greater than 2 µg/mL, the MIC [2] was greater than 2 µg/mL and the MIC [3] was 0.06 µg/mL (≈ 0.141 µM). The Ratio [4] was greater than 16 and the Ratio [5] was greater than 16.

Work on `COc1cnc2ccc(=O)n(CCN3CC[C@@H](NCc4cnc(C)c(C#N)c4)[C@@H](F)C3)c2c1` yielded an MIC [1] of 1 µg/mL (≈ 2.22 µM), an MIC [2] greater than 1 µg/mL and an MIC [3] of 0.03 µg/mL (≈ 0.0666 µM). For the same compound, the Ratio [4] was greater than 16, the Ratio [5] was greater than 16 and the Activity [6] was “inactive”.

In the case of `COc1c(N2C[C@@H]3CCCN[C@@H]3C2)c(F)cc2c(=O)c(C(=O)O)cn(C3CC3)c12` [MOXIFLOXACIN], the MIC [1] was 0.06 µg/mL (≈ 0.149 µM), the MIC [2] was 1 µg/mL (≈ 2.49 µM) and the MIC [3] was 4 µg/mL (≈ 9.96 µM). The Activity [6] was “inactive”.

For `CC1COc2c(N3CCN(C)CC3)c(F)cc3c(=O)c(C(=O)O)cn1c23` (centres undefined) [OFLOXACIN], the MIC [1] was 1 µg/mL (≈ 2.77 µM), the MIC [2] was 4 µg/mL (≈ 11.1 µM) and the MIC [3] was 16 µg/mL (≈ 44.3 µM). For the same compound, the Ratio [5] was 8.

With `N#Cc1ccc2ccc(=O)n(CCN3CCC(NCc4ccc5c(n4)NC(=O)CO5)CC3)c2c1` the MIC [1] was 2 µg/mL (≈ 4.36 µM), the MIC [2] was greater than 2 µg/mL and the MIC [3] was 0.03 µg/mL (≈ 0.0654 µM). The Ratio [4] was greater than 16, the Ratio [5] was greater than 16 and the Activity [7] was “inactive”.

With `NNC(=O)c1ccncc1` [ISONIAZID] the MIC [1] was 0.06 µg/mL (≈ 0.438 µM), the MIC [2] was 0.03 µg/mL (≈ 0.219 µM) and the MIC [3] was 0.06 µg/mL (≈ 0.438 µM).

`O=C1COc2ccc(CN[C@H]3CCN(CCn4c(=O)ccc5ncc(F)cc54)C[C@H]3F)nc2N1` showed an MIC [1] greater than 2 µg/mL, an MIC [2] greater than 2 µg/mL and an MIC [3] of 0.06 µg/mL (≈ 0.128 µM).

In the case of `CO[C@H]1/C=C/O[C@@]2(C)Oc3c(C)c(O)c4c(O)c(c(/C=N/N5CCN(C)CC5)c(O)c4c3C2=O)NC(=O)/C(C)=C\C=C\[C@H](C)[C@H](O)[C@@H](C)[C@@H](O)[C@@H](C)[C@H](OC(C)=O)[C@@H]1C` [RIFAMPIN], the MIC [1] was 0.008 µg/mL (≈ 0.00972 µM), the MIC [2] was 0.015 µg/mL (≈ 0.0182 µM) and the MIC [3] was 0.008 µg/mL (≈ 0.00972 µM).

`O=C(O)c1cn(C2CC2)c2cc(N3CCNCC3)c(F)cc2c1=O` [CIPROFLOXACIN] showed an MIC [1] of 0.25 µg/mL (≈ 0.754 µM), an MIC [2] of 4 µg/mL (≈ 12.1 µM) and an MIC [3] of 8 µg/mL (≈ 24.1 µM). The Ratio [5] was 16 and the Activity [7] was “inactive”.
